Screening results deposited in PubChem by several laboratories.
Most compounds without a hit are left out; they make up all but 6.4% or so of the library.
MPTP inh – mitochondrial permeability transition pore inhibitors, primary screen, biochemical, isolated mouse mitochondria, absorbance; Ca2+ swelling absorbance, 30 min; 1.4% of 360,000 active; inhibition, % at 10 µM;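 active = inhibition of 50% or more, scaled per plate between neutral and stimulator controls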
CHOP inh – inhibitors of CHOP promoter induction, primary screen, cell-based, unfolded protein response, luciferase reporter | 3.8% of 220,000 active | inhibition, % at 10 µM | CHO-K1 CHOP-promoter luciferase, tunicamycin-induced, 15-18 h | AID 2732, 2010;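 active = compounds that reduced the stress-induced luciferase reporter signal by more than about 70% of percent inhibition, limit read from the data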
WT yeast gro inh – growth inhibition of WT strain, primary screen, mitochondrial fusion inhibitor project, WT and mutant strains, chemical genetic | AID 1362, 2008 | inhibition, % at 10 µM | 2.1% of 190,000 active | mitochondrial fusion phenotypic screen; in the data active = inhibition above about 58%; tested in S. cerevisiae
NR3A LBD binder – binders of NR3A ligand-binding domain, primary screen, biophysical, differential scanning fluorimetry, uHTS | Glutamate receptor ionotropic, NMDA 3A (GRIN3A) ligand-binding domain | NR3A LBD differential scanning fluorimetry, Tm shift; 0% = protein alone, 100% = glycine-bound protein | Tm shift relative to glycine control, % at 25 µM | 2.5% of 340,000 active | AID 1259313, 2017;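 active = melting temperature shift of at least 10% of the positive control shift, at one fixed dose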
TbMetRS inhib – T. brucei MetRS inhibitors, primary screen, biochemical, luminescence. purified T. brucei MetRS, ATP depletion, Kinase-Glo luminescence. inhibition, % at 11.9 µM. 0.4% of 360,000 active. methionyl-tRNA synthetase (Trypanosoma brucei brucei);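 active = inhibition above a per-plate cutoff of the control wells' mean inhibition plus 3 SD, cut at about 5.5% in these data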
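Test system: purified T. brucei MetRS enzyme. Also added: ATP, methionine and E. coli bulk tRNA substrates. Compound: 11.9 µM single point. Schedule: 15 min enzyme-compound preincubation, 2 h reaction, 10 min detection, 25 °C. Signal: luciferase luminescence of residual ATP, Kinase-Glo. Evaluation: percent inhibition versus plate control medians. Controls: DMSO wells, low control.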
EBV gp42 inh – Epstein-Barr virus gp42 inhibitors, primary screen, biochemical, uHTS, fluorescence polarization. AID 1085, 2008. Fluorescence polarization binding assay, mP read-out. 0.42% of 220,000 active. Glycoprotein 42 (Epstein-Barr virus (strain AG876)), Q1HVG2. inhibition, % (tested at 21.74 µM); in the data active = inhibition above about 50%
Target sequence (Q1HVG2 whole entry, looked up): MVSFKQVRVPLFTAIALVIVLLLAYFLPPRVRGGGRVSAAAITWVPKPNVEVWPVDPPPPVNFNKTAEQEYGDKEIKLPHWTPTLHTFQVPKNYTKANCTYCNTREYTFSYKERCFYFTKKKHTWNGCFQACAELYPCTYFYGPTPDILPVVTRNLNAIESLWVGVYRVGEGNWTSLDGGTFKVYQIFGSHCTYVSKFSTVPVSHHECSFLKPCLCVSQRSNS
MPTP counter – fluorescence retest of MPTP screen hits in isolated mitochondria, single concentration. shares compounds with MPTP inh. membrane potential, Rhodamine 123 fluorescence. inhibition, % at 10 µM. 78% of 5,000 active. AID 624504, 2012; in the data active = inhibition above about 22%
MPTP abs DR – mitochondrial permeability transition pore inhibitors, dose response, biochemical, absorbance, uHTS hits; shares compounds with MPTP inh; isolated mitochondria swelling; IC50, µM; 58% of 780 active; AID 651561, 2012; in the data active = IC50 below about 20 µM
MPTP counter DR – fluorescent counter-screen in isolated mitochondria, dose response, counter-screen for MPTP inhibitor project, biochemical, fluorescence, uHTS hits; 49% of 780 active; IC50, µM; shares compounds with MPTP inh; isolated mitochondria counterscreen, fluorescence read-out; AID 651564, 2012; in the data active = IC50 below about 80 µM
Each line names hits and unclear results; the compound was inactive in the other large screens (follow-up assays come after a bar, where shown); ! = not confirmed by another sample.

N#Cc1c(NC(=S)NC(=O)c2ccccc2)sc2c1CCCC2	MPTP inh 86, NR3A LBD binder 12 | MPTP counter inactive | MPTP abs DR inactive | MPTP counter DR 6.7
O=S(=O)(NC1c2cccc3cccc(c23)C1N1CCNCC1)c1ccc(Cl)cc1 (stereo not drawn)	MPTP inh 81 | MPTP counter inactive | MPTP abs DR 3.2 | MPTP counter DR inactive
CC(C)(C)SCCNC(=O)/C=C/c1ccc([N+](=O)[O-])cc1	none (no result: TbMetRS inhib)
Cc1cc(-c2ccc(C)c(S(=O)(=O)Nc3cccc(CN4CCCC4)c3)c2)on1	none (no result: CHOP inh, WT yeast gro inh, EBV gp42 inh)
COC(=O)COc1ccc(-c2ccc(F)cc2)cc1C=O	none
CC(Sc1nc(-c2ccccc2)c(-c2ccccc2)[nH]1)C(=O)NCC1CCCO1 (stereo not drawn)	none (no result: CHOP inh, WT yeast gro inh, NR3A LBD binder, EBV gp42 inh)
Cc1ccc(C2(C)NC(=O)N(CC(=O)Nc3c(C)n(C)n(-c4ccccc4)c3=O)C2=O)cc1 (stereo not drawn)	none
S=C(NCCc1ccccc1)Nc1ccc(Cl)cc1Cl	MPTP inh 82 | MPTP counter 102
CCN(CC)c1ccc(/C=C2\C(=O)c3ccc(C(=O)O)cc3C2=O)cc1	MPTP inh 70 | MPTP counter inactive
O=C(N/N=C/c1ccc(F)cc1)c1ccc(Br)cc1	none
O=C(NCCN1CCN(c2ccccc2)CC1)Nc1ccccc1Cl	none (no result: CHOP inh, WT yeast gro inh, EBV gp42 inh)
Cc1ccccc1-c1nsc(SCC(=O)Nc2ccc3c(c2)OCO3)n1	MPTP inh 84 | MPTP counter 66
CC(=O)c1ccc(Cl)c(Cl)c1Cl	none (no result: CHOP inh, WT yeast gro inh, EBV gp42 inh)
Cc1ccc(-c2nn(-c3ccccc3)cc2C(=O)NN2CCN(C)CC2)cc1	none
CC(=O)Nc1ccc2nc(NC(=O)C(Cl)(Cl)Cl)sc2c1	none
CSC1=NSC2=NC(=O)/C(=C\c3coc4ccccc4c3=O)C(=N)N12	MPTP inh 95, EBV gp42 inh 76 | MPTP counter 90
Cc1ccc2nc(-c3ccc(NS(=O)(=O)c4ccc(F)c(F)c4)cc3)sc2c1	MPTP inh 60, CHOP inh 85, NR3A LBD binder 36 | MPTP counter 71
Cc1cccn2c(=O)c3cc(S(=O)(=O)c4ccccc4)c(=N)n(Cc4cccnc4)c3nc12	none (no result: CHOP inh, WT yeast gro inh, EBV gp42 inh)
CCC(C)[C@H](NC(=O)NCc1ccc(S(N)(=O)=O)cc1)C(=O)OC (stereo partly drawn)	none
Cc1ccc(/C=N/NC(=O)c2cccc3ccccc23)o1	none (no result: CHOP inh, WT yeast gro inh, EBV gp42 inh)
CCOC(=O)c1ccc(NC(=O)CCc2nc(-c3ccc(C)cc3)no2)cc1	MPTP inh 85.4 | MPTP counter 85.5
COc1ccc2nc(-c3ccccc3)[nH]c(=O)c2c1	none (no result: CHOP inh, WT yeast gro inh, EBV gp42 inh)
COc1ccc(NC(=O)Nc2nc3ccccc3s2)cc1	MPTP inh 64, NR3A LBD binder 28 (no result: WT yeast gro inh) | MPTP counter 81
Cc1ccc(S(=O)(=O)CC(=O)Nc2nnc(C(C)C)s2)cc1	none (no result: CHOP inh, WT yeast gro inh, EBV gp42 inh)
Cc1noc(C)c1NC(=O)Nc1ccc2c(c1)C(=O)N([C@@H](C)CO)C[C@@H](C)[C@@H](CN(C)Cc1ccc3c(c1)OCO3)O2	none (no result: CHOP inh, WT yeast gro inh, EBV gp42 inh)
CCN(CC)CCOC(=O)c1ccc(NC(=O)CCCN2C(=O)S/C(=C/c3ccc(OC)cc3)C2=S)cc1	MPTP inh 60.7 (no result: CHOP inh, WT yeast gro inh, EBV gp42 inh) | MPTP counter inactive
COc1ccc(NC(=O)COC(=O)c2c(F)cccc2Cl)cc1OC	none (no result: MPTP inh, NR3A LBD binder, TbMetRS inhib)
O=C(NCCOC(=O)C1COc2ccccc2O1)C1COc2ccccc2O1 (stereo not drawn)	none
O=[N+]([O-])c1cc(-c2n[nH]c(-c3ccccc3)n2)cc([N+](=O)[O-])c1	MPTP inh 72, CHOP inh 94, NR3A LBD binder 27 | MPTP counter inactive | MPTP abs DR 20 | MPTP counter DR <2.5
CCOc1ccc(S(=O)(=O)N(C)c2ccc(OCC(=O)Nc3nc4ccccc4s3)cc2)cc1	MPTP inh 96, CHOP inh 81 | MPTP counter 80
COc1ccc(CCNS(=O)(=O)c2cccc(C)c2)cc1OC	none
CC(=O)Nc1cccc(Oc2ccc3c(c2)C(=O)NC3=O)c1	none (no result: CHOP inh, WT yeast gro inh, EBV gp42 inh)
Oc1ccccc1-c1cc(-c2cccc(F)c2)n[nH]1	MPTP inh 58 | MPTP counter 71
O=C(N/N=C/c1ccc([N+](=O)[O-])s1)c1ccccc1	none
CCn1c(-c2cc(-c3ccc(C)cc3)nc3ccccc23)n[nH]c1=S	none
CSc1nc(-c2ccc(C)cc2)nc(C(Cl)Cl)n1	none
Cc1cc2oc3ccc(NCCCn4ccnc4)cc3c(=O)c2cc1C	MPTP inh 58 (no result: CHOP inh, WT yeast gro inh, EBV gp42 inh) | MPTP counter inactive
CCN(Cc1ccccc1)CC(O)COC(c1ccc(OC)cc1)c1ccc(OC)cc1 (stereo not drawn)	MPTP inh 79 (no result: CHOP inh, WT yeast gro inh, EBV gp42 inh) | MPTP counter inactive | MPTP abs DR inactive | MPTP counter DR 54
CCN(CC)S(=O)(=O)c1cc(C(=O)OCC(=O)c2ccc3c(c2)NC(=O)CO3)ccc1Cl	MPTP inh 85 | MPTP counter 59
COC(=O)N1C(=O)[C@@](Cc2ccccc2)(c2ccccc2)N1C(=O)OC	none (no result: CHOP inh, WT yeast gro inh, EBV gp42 inh)
O=C(Nc1cccc(C(F)(F)F)c1)N1CCC(c2nc(-c3ccc(F)cc3)no2)CC1	MPTP inh 77, CHOP inh 91, NR3A LBD binder 21 | MPTP counter 89
CCN(CC)C(=O)c1ccc(S(=O)(=O)N2CCC(c3nc4ccccc4s3)CC2)cc1	MPTP inh 89, CHOP inh 74 | MPTP counter 94
COc1ccc(CNC(=O)c2csc(Cc3ccc(OC)cc3)n2)cc1	none
O=C(CSc1nc2nc(-c3cccs3)cc(C(F)(F)F)c2c(=O)[nH]1)Nc1c(F)c(F)c(F)c(F)c1F	MPTP inh 55, NR3A LBD binder 22 | MPTP counter 70
O=C(N/N=C/c1ccc(OCc2cnc(Cl)s2)cc1)c1ccncc1	none
COc1ccc(C2C(=O)c3ccccc3C2=Nc2ccc(Br)cc2)cc1 (stereo not drawn)	MPTP inh 90 (no result: CHOP inh, WT yeast gro inh, EBV gp42 inh) | MPTP counter 50
COc1ccc(CC(=O)NNC(=S)Nc2ccccc2)cc1Br	none
COc1ccc(NC(=O)c2cc(-c3cc(Cl)ccc3OC)n[nH]2)c(C)c1	none (no result: CHOP inh, WT yeast gro inh, NR3A LBD binder, EBV gp42 inh)
COc1cc(CNn2nnnc2N)cc(Br)c1OCc1c(Cl)cccc1Cl	MPTP inh 51.8 | MPTP counter 30.4
Cc1cc(C)c(CN2CCN(C(=O)Cn3cnc4c(OCc5ccccc5)ncnc43)CC2)c(C)c1	MPTP inh 67 (no result: CHOP inh, WT yeast gro inh, EBV gp42 inh) | MPTP counter 84
O=S(=O)(Nc1cccnc1)c1ccc(C2CCCCC2)cc1	MPTP inh 104 | MPTP counter 106
